MIC and Activity data for five compounds are collected here from ChEMBL document CHEMBL1687792, “vanM, a new glycopeptide resistance gene cluster found in Enterococcus faecium” (2010).

Broadly, the MIC is the smallest concentration in the dilution series that meets the test's criterion for growth inhibition. A low value points to a more susceptible organism.

Assay [1] relates to Enterococcus faecium. The assay is described as follows: Antimicrobial activity against rifampin-, fusidic acid-resistant Enterococcus faecium BM-4105 by Etest. It counts as functional. In a few lines:
(§1)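 MIC by Etest on Mueller-Hinton agar, run per manufacturer's instructions and interpreted by CLSI recommendations. Same method for donor, recipient (BM4105RF, Fusr Rifr) and transconjugants. Transconjugants came from filter mating and were selected on BHI agar with rifampin (100 μg/ml) or fusidic acid (10 μg/ml) plus vancomycin (10 μg/ml).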

Assay [2] deals with Enterococcus faecium. The assay is described as follows: Antimicrobial activity against Enterococcus faecium BM-0661 transconjugant by Etest. Format: functional. Summed up:
as §1

The test system of assay [3] is Enterococcus faecium. In words: Antimicrobial activity against glycopeptide-resistant Enterococcus faecium isolate HS0761 harboring MLST sequence type ST78 and pulsotype C expressing vanM gene cluster isolated from urine of patient by Etest.
The test system of assay [4] is Enterococcus faecium. The assay is described as follows: Antimicrobial activity against glycopeptide-resistant Enterococcus faecium isolate HS0847 harboring MLST sequence type ST78 and pulsotype E expressing vanM gene cluster isolated from urine of patient by Etest.
Assay [5] has as its system Enterococcus faecium. In words: Antimicrobial activity against glycopeptide-resistant Enterococcus faecium isolate HS05417 harboring MLST sequence type ST17 and pulsotype A expressing vanA gene cluster isolated from urine of patient by Etest.
The test system of assay [6] is Enterococcus faecium. In words: Antimicrobial activity against glycopeptide-resistant Enterococcus faecium isolate HS05446 harboring MLST sequence type ST17 and pulsotype B expressing vanA gene cluster isolated from urine of patient by Etest.
Assay [7] has as its system Enterococcus faecium. In words: Antimicrobial activity against glycopeptide-resistant Enterococcus faecium isolate HS06188 harboring MLST sequence type ST78 and pulsotype A expressing vanA gene cluster isolated from urine of patient by Etest.
Assay [8] concerns Enterococcus faecium. In words: Antimicrobial activity against glycopeptide-resistant Enterococcus faecium isolate HS07261 harboring MLST sequence type ST78 and pulsotype D expressing vanM gene cluster isolated from urine of patient by Etest.
For assay [9], the system named is Enterococcus faecium. The assay is described as follows: Antimicrobial activity against glycopeptide-resistant Enterococcus faecium isolate HS08369 harboring MLST sequence type ST18 and pulsotype G expressing vanM gene cluster isolated from urine of patient by Etest.
In assay [10] the test system is Enterococcus faecium. The assay is described as follows: Antimicrobial activity against glycopeptide-resistant Enterococcus faecium isolate HS0649 harboring MLST sequence type ST17 and pulsotype B expressing vanA gene cluster isolated from exudate of patient by Etest.
The test system of assay [11] is Enterococcus faecium. The assay is described as follows: Antimicrobial activity against glycopeptide-resistant Enterococcus faecium isolate HS0661 harboring MLST sequence type ST78 and pulsotype C expressing vanM gene cluster isolated from exudate of patient by Etest.
Assay [12] deals with Enterococcus faecium. The assay is described as follows: Antimicrobial activity against glycopeptide-resistant Enterococcus faecium isolate HS08257 harboring MLST sequence type ST341 and pulsotype F expressing vanM gene cluster isolated from urine of patient by Etest.
Assay [13] deals with Enterococcus faecalis. In words: Induction of VanM gene cluster in glycopeptide-resistant Enterococcus […] isolate HS0661 harboring MLST sequence type ST78 and pulsotype C expressing vanM gene cluster isolated from exudate of patient assessed as UDP-MurNAc-tetrapeptide-D-lactate at 50 ug/mL by LC-MS method. It counts as functional, organism-based. Summed up:
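Efm-HS0661 was grown in BHI broth to OD650 0.4, then exposed to glycopeptide at 50 μg/ml for a further 120 min. Peptidoglycan precursors were extracted and separated on a C18 column at 30 μl/min using a linear gradient over 18 min. Eluent A was 10 mM ammonium acetate, pH 5; eluent B was 2% acetonitrile in the same buffer. Precursors were identified by MS from fragments at m/z 562 and 747.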

The structures appear in SMILES notation. Converted amounts (≈) assume the structure as drawn. The source made the active and inactive calls. Bounds are passed on as bounds.

For `C[C@H]1c2cccc(O)c2C(=O)C2=C(O)[C@]3(O)C(=O)C(C(N)=O)=C(O)[C@@H](N(C)C)[C@@H]3[C@@H](O)[C@@H]21.O` [DOXYCYCLINE], the MIC stood at 0.094 µg/mL in [1]; 0.094 µg/mL in assay [2]; 0.125 µg/mL in assay [3]; 0.094 µg/mL in [4]; 0.19 µg/mL in assay [5]; 6 µg/mL in assay [6]. In addition, the MIC amounted to 0.125 µg/mL in assay [7]; 0.19 µg/mL in assay [8]; 32 µg/mL in [9]; 6 µg/mL in [10]; 0.125 µg/mL in [11]; 0.19 µg/mL in [12].

For the compound `CC(=O)NC[C@H]1CN(c2ccc(N3CCOCC3)c(F)c2)C(=O)O1` [LINEZOLID], the MIC in assay [1] came to 1.5 µg/mL (≈ 4.45 µM); in assay [2], 1 µg/mL (≈ 2.96 µM); in assay [3], 1.5 µg/mL (≈ 4.45 µM); in [5], 1.5 µg/mL (≈ 4.45 µM); in [6] it was 1.5 µg/mL (≈ 4.45 µM); in assay [7], 1.5 µg/mL (≈ 4.45 µM). In addition, the MIC in [8], in assay [10] and in [11] was 1.5 µg/mL (≈ 4.45 µM) in each case.

`O=C1CN(/N=C/c2ccc([N+](=O)[O-])o2)C(=O)N1` [NITROFURANTOIN]: the MIC in assay [1] is 16 µg/mL (≈ 67.2 µM); in assay [2], 16 µg/mL (≈ 67.2 µM); in assay [3], 64 µg/mL (≈ 269 µM); in assay [4] it was 64 µg/mL (≈ 269 µM); in [5] it was 128 µg/mL (≈ 537 µM); in [6], 16 µg/mL (≈ 67.2 µM). In addition, the MIC in assay [7] is 128 µg/mL (≈ 537 µM); in [8], 128 µg/mL (≈ 537 µM); in assay [9] it was 32 µg/mL (≈ 134 µM); in [10], over 512 µg/mL; in assay [11] it was 64 µg/mL (≈ 269 µM); in [12] it was 196 µg/mL (≈ 823 µM).

Take `CO[C@H]1/C=C/O[C@@]2(C)Oc3c(C)c(O)c4c(O)c(c(/C=N/N5CCN(C)CC5)c(O)c4c3C2=O)NC(=O)/C(C)=C\C=C\[C@H](C)[C@H](O)[C@@H](C)[C@@H](O)[C@@H](C)[C@H](OC(C)=O)[C@@H]1C` [RIFAMPIN]: the MIC in [1] is over 32 µg/mL; in assay [2] it was over 32 µg/mL; in assay [3], 3 µg/mL (≈ 3.65 µM); in [4], over 32 µg/mL; in [5], 0.25 µg/mL (≈ 0.304 µM); in [6] it was 4 µg/mL (≈ 4.86 µM). The minimum inhibitory concentration (MIC) in [7] was 0.19 µg/mL (≈ 0.231 µM); in assay [8], over 32 µg/mL; in [9] it was 16 µg/mL (≈ 19.4 µM); in assay [10] it was 4 µg/mL (≈ 4.86 µM); in assay [11], 4 µg/mL (≈ 4.86 µM); in assay [12] it was 8 µg/mL (≈ 9.72 µM).

Turning to `CN[C@H](CC(C)C)C(=O)N[C@H]1C(=O)N[C@@H](CC(N)=O)C(=O)N[C@H]2C(=O)N[C@H]3C(=O)N[C@H](C(=O)N[C@H](C(=O)O)c4cc(O)cc(O)c4-c4cc3ccc4O)[C@H](O)c3ccc(c(Cl)c3)Oc3cc2cc(c3O[C@@H]2O[C@H](CO)[C@@H](O)[C@H](O)[C@H]2O[C@H]2C[C@](C)(N)[C@H](O)[C@H](C)O2)Oc2ccc(cc2Cl)[C@H]1O` [VANCOMYCIN], the MIC was 0.75 µg/mL (≈ 0.518 µM) in assay [1]; over 256 µg/mL in [2]; over 256 µg/mL in assay [3]; over 256 µg/mL in [4]; over 256 µg/mL in [5]; over 256 µg/mL in assay [6]. The MIC in assay [7], in assay [8], in assay [9], in assay [10], in [11] and in [12] was over 256 µg/mL in each case. For the same compound, the outcome in assay [13] was Active.
